Compound activity deposited in PubChem by several laboratories.
RanGTP-Impb inh = inhibitors of RanGTP-importin-beta interaction, primary screen, biochemical, FRET, CFP-Ran, YFP-importin-beta, homogeneous; cell-free CFP-Ran/YFP-importin-beta FRET ratio; inhibition, % (no concentration beside the values); Ran GTPase (GTP-bound) - importin-beta complex; 1.1% of 300,000 active;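 active means more than half of the replicate wells show a fall in the fluorescence ratio signal beyond about 16%, limit read from the data, passing the limit was not always enough; inconclusive means exactly half of the replicate wells pass the set limit; inactive means fewer than half of replicates pass the limit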
Runt-SMMHC FRET = inhibitors of RUNX1 Runt–CBFb-SMMHC binding, primary screen, biochemical, FRET, Cerulean-Runt, Venus-CBFb-SMMHC, uHTS | Cerulean-Runt/Venus-CBFb-SMMHC FRET ratio 530/480, 1 h | inhibition, % at 20 µM | 0.74% of 220,000 active;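 active means mean inhibition across duplicate retests at 20 µM reaching about 50%, limit read from the data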;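 further: inhibitors lower the FRET ratio by blocking Runt binding to CBFb-SMMHC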
Runt-CBFb FRET = inhibitors of RUNX1 Runt–CBFb binding, primary screen, biochemical, FRET, Cerulean-Runt, Venus-CBFb, uHTS | Cerulean-Runt/Venus-CBFb FRET ratio 530/480, 1 h | 0.46% of 220,000 active | AID 1496, 2009 | inhibition, % at 20 µM | Runt-related transcription factor 1 (Homo sapiens) + Core-binding factor subunit beta …;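 active means inhibition over about 50% at 20 µM in the single-dose screen, limit read from the data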
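Doses: 20 µM compound in 1% DMSO | Material: Cerulean-labeled Runt domain protein | Amount: Each fluorescent fusion protein 100 nM | Schedule: Two 1 h room-temperature incubations shielded from light | Measured by: FRET fluorescence | Evaluation: Loss of energy transfer signal | Controls: Unlabeled CBFb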
TbHK1 inh = Trypanosoma brucei hexokinase 1 inhibitors, primary screen, biochemical, G6PDH-coupled NADH absorbance, MLSCN library; AID 1430, 2008; recombinant TbHK1, G6PDH-coupled NADH A340; inhibition, % at 10 µM; 0.11% of 220,000 active; hexokinase 1 [Trypanosoma brucei];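 active means inhibition of 50% or more in the single-dose primary screen; inactive means inhibition below 50%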
Hck Nef HTS = inhibitors of Nef-activated human Hck kinase, primary screen, biochemical, Z-Lyte FRET, 384-well, Hck-YEEI; inhibition, % at 20 µM; 0.68% of 220,000 active; Recombinant Hck-YEEI plus Nef, Z-Lyte FRET kinase assay;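 active means Hck-Nef kinase inhibition above about 50%, limit read from the data; inactive means inhibition below that limit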
Target sequence (P08631 whole entry, looked up): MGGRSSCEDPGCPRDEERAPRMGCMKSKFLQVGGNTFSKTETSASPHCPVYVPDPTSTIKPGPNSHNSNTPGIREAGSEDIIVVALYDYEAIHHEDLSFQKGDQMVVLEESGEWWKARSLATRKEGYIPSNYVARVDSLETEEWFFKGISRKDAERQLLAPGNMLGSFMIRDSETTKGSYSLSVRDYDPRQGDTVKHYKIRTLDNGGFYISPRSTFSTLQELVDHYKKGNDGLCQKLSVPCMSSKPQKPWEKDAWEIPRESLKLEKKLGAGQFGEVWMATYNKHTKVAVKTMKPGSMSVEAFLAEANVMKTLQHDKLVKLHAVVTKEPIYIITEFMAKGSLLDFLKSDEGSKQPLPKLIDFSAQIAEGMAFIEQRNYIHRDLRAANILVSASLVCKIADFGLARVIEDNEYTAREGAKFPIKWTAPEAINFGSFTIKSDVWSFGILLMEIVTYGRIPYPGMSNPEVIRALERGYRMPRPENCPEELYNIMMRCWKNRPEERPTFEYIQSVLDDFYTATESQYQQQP
Hits are given with their value. The list is not random: actives were taken first. Their share in the collection is about 1.9%.

For COc1cc(/C=N/N2CCN(C3c4ccccc4-c4ccccc43)CC2)cc(OC)c1OC the results were RanGTP-Impb inh inactive, Runt-SMMHC FRET inactive, Runt-CBFb FRET inactive, TbHK1 inh inactive and Hck Nef HTS inactive.
Screening CC1=C(C#N)C(/C=N/OCc2ccc(F)cc2Cl)CC(=O)N1 (stereo not drawn) returned RanGTP-Impb inh inactive, Runt-SMMHC FRET inactive, Runt-CBFb FRET inactive, TbHK1 inh inactive and Hck Nef HTS inactive.
CC(C)(C)C1COc2ccccc2N1C(=O)c1ccccc1Cl (stereo not drawn) was read as RanGTP-Impb inh inactive.
Cc1cc(C)c2nc(NCCCNC(=S)NCCCN(C)C)c(C#N)cc2c1 was read as RanGTP-Impb inh inactive, Runt-SMMHC FRET 89, Runt-CBFb FRET 81, TbHK1 inh inactive and Hck Nef HTS inactive.
For Cc1ccc2nc(NCCCO)nc(-c3ccccc3)c2c1 the results were RanGTP-Impb inh 30.0, Runt-SMMHC FRET inactive, Runt-CBFb FRET inactive, TbHK1 inh inactive and Hck Nef HTS inactive.
For COc1cc(/C=N/NC(=O)c2ccccn2)ccc1OC(=O)c1cccs1 the results were RanGTP-Impb inh inactive.
For CCCc1c(C)c(C#N)c2nc3ccccc3n2c1NCCCN1CCOCC1 the results were RanGTP-Impb inh inactive, Runt-SMMHC FRET 54, Runt-CBFb FRET inactive, TbHK1 inh inactive and Hck Nef HTS inactive.
`CC(=O)Nc1ccc(-c2ccc(NC(C)=O)cc2)cc1` gave RanGTP-Impb inh inactive, Runt-SMMHC FRET inactive, Runt-CBFb FRET inactive, TbHK1 inh inactive and Hck Nef HTS inactive.
`COCCNS(=O)(=O)c1ccc2c3c(cccc13)C(=O)N2C` gave RanGTP-Impb inh 23, Runt-SMMHC FRET inactive, Runt-CBFb FRET inactive, TbHK1 inh inactive and Hck Nef HTS inactive.
For COc1cc(/C=N/N2CCN(C3c4ccccc4-c4ccccc43)CC2)cc(OC)c1O the results were RanGTP-Impb inh inactive, Runt-SMMHC FRET 56, Runt-CBFb FRET inactive, TbHK1 inh inactive and Hck Nef HTS inactive.
`Cc1cc(/C=C2\SC(=S)N(C)C2=O)c(C)n1-c1ccccc1O` gave RanGTP-Impb inh 44.
For CCn1c(=N)c(C(=O)NCc2cccnc2)cc2c(=O)n3cccc(C)c3nc21 the results were Runt-SMMHC FRET 61 and Runt-CBFb FRET inactive.
COc1ccc(C2=Nc3nc(-c4ccccc4)cn3C(c3ccc(OC)cc3)C2)cc1 (stereo not drawn) was read as RanGTP-Impb inh 28, Runt-SMMHC FRET inactive, Runt-CBFb FRET inactive, TbHK1 inh inactive and Hck Nef HTS inactive.
`NC(=O)c1ccc(Oc2cccc3cccnc23)c([N+](=O)[O-])c1` gave RanGTP-Impb inh inactive, Runt-SMMHC FRET 85, Runt-CBFb FRET inactive, TbHK1 inh inactive and Hck Nef HTS inactive.
For Cc1ccc(-c2nc(-c3nccc4ccccc34)oc2-c2ccccc2)cc1 the results were RanGTP-Impb inh inactive, Runt-SMMHC FRET 72.2, Runt-CBFb FRET inactive, TbHK1 inh inactive and Hck Nef HTS inactive.
Screening COCCNC(=O)c1c(N)n(-c2ccccc2)c2nc3ccccc3nc12 returned RanGTP-Impb inh 90, Runt-SMMHC FRET inactive, Runt-CBFb FRET 88, TbHK1 inh inactive and Hck Nef HTS inactive.
For N#Cc1c2c(c(NCCN3CCOCC3)n3c1nc1ccccc13)CCCC2 the results were RanGTP-Impb inh 45, Runt-SMMHC FRET 111, Runt-CBFb FRET 50, TbHK1 inh inactive and Hck Nef HTS inactive.
Screening CC(C)N1CC(C(=O)Nc2ccc(C#N)cc2)CC1=O (stereo not drawn) returned RanGTP-Impb inh inactive.
c1ccc(-c2nc(N3CCNCC3)nc3ccccc23)cc1 was read as RanGTP-Impb inh inactive, Runt-SMMHC FRET inactive, Runt-CBFb FRET inactive, TbHK1 inh inactive and Hck Nef HTS inactive.
Screening N#Cc1cc2c(=O)n3ccccc3nc2n(Cc2cccnc2)c1=O returned RanGTP-Impb inh 74.
For CC(C)(C)NC(=O)CSc1nnc(C2CC2)n1Cc1ccccc1 the results were RanGTP-Impb inh inactive, Runt-SMMHC FRET inactive, Runt-CBFb FRET inactive, TbHK1 inh inactive and Hck Nef HTS inactive.
For O=C(CSc1nc2ccccc2s1)Nc1ccc(Cl)c(C(=O)O)c1 the results were RanGTP-Impb inh inactive, Runt-SMMHC FRET inactive, Runt-CBFb FRET inactive, TbHK1 inh inactive and Hck Nef HTS inactive.
`Cc1ncc(CO)c(/C=N/NC(=O)c2ccccc2Br)c1O` gave RanGTP-Impb inh inactive, Runt-SMMHC FRET 64, Runt-CBFb FRET inactive, TbHK1 inh inactive and Hck Nef HTS inactive.
For CN(C)c1nnnn1-c1cccc(Oc2ncc(C(F)(F)F)cc2Cl)c1 the results were RanGTP-Impb inh inactive, Runt-SMMHC FRET inactive, Runt-CBFb FRET inactive, TbHK1 inh inactive and Hck Nef HTS inactive.
`COc1ccc(CCNC(=O)Cn2nnc(C(=O)Nc3cccc(C)c3C)c2N)cc1OC` gave RanGTP-Impb inh inactive.
CCN(CC)c1ccc2cc(C(=O)NCc3ccc(F)cc3)c(=N)oc2c1 was read as RanGTP-Impb inh 99.
CC(C)c1ccc(NC(=O)CCS(=O)(=O)c2cccc3nonc23)cc1 was read as RanGTP-Impb inh inactive.
For Cc1cc(O)c(C=O)c2c1C(=O)Oc1c(CO)c(O)c3c(c1O2)C(O)OC3=O (stereo not drawn) the results were Runt-SMMHC FRET inactive, Runt-CBFb FRET 53, TbHK1 inh inactive and Hck Nef HTS inactive.
Screening O=C(Oc1ccc2c3c(c(=O)oc2c1)CCCC3)c1cccs1 returned RanGTP-Impb inh inactive, Runt-SMMHC FRET inactive, Runt-CBFb FRET inactive, TbHK1 inh inactive and Hck Nef HTS inactive.
Cc1cccn2c(=O)c3cc(C(=O)NC4CCCC4)sc3nc12 was read as RanGTP-Impb inh inactive.
CC(=O)OCC(=O)NCc1ccc2c(c1)OCO2 was read as RanGTP-Impb inh inactive, Runt-SMMHC FRET inactive, Runt-CBFb FRET 87.3, TbHK1 inh inactive and Hck Nef HTS inactive.
For CCc1nc(SCC(=O)c2ccc3c(c2)OCCO3)c2ccccc2n1 the results were RanGTP-Impb inh inactive, Runt-SMMHC FRET 55.8, Runt-CBFb FRET inactive, TbHK1 inh inactive and Hck Nef HTS inactive.
`COc1ccc2[nH]c3c(NCCC4=CCCCC4)ncnc3c2c1` gave RanGTP-Impb inh inactive, Runt-SMMHC FRET inactive, TbHK1 inh inactive and Hck Nef HTS 92.
Screening CCOc1ccc(C(C)=O)cc1CN1C(=O)C(=O)N(CC)C1=O returned RanGTP-Impb inh inconclusive, Runt-SMMHC FRET inactive, Runt-CBFb FRET inactive, TbHK1 inh inactive and Hck Nef HTS inactive.
CCc1cccc(OCC(=O)Nc2ccc(S(=O)(=O)Nc3onc(C)c3C)cc2)c1 was read as RanGTP-Impb inh inactive, Runt-SMMHC FRET inactive, Runt-CBFb FRET inactive, TbHK1 inh inactive and Hck Nef HTS inactive.
CCCCn1nc(NC(=O)CC)c2cc3cc(OC)ccc3nc21 was read as RanGTP-Impb inh 65.
Nc1cc(N)nc(SCc2cc(=O)oc3cc4c(cc23)CCC4)n1 was read as RanGTP-Impb inh 31, Runt-SMMHC FRET inactive, Runt-CBFb FRET inactive, TbHK1 inh inactive and Hck Nef HTS inactive.
